The source of these data is the RNAGym collection of RNA variant scans (doi:10.1126/science.aae0568).

B1: tRNA (parent)
chain: GUUCCGUUGGCGUAAUGGUAACGCGUCUCCCUCCUAAGGAGAAGACUGCGGGUUCGAGUCCCGUACGGAACG

Fewer inactive variants are shown than the library holds.

Variants of B1 are the subject of the series. Put plainly: yeast fitness relative to wild type (ratio to wild type); higher = fitter; tRNA-Arg(CCU), competitive growth, 37 C, YPD. A digest of the protocol: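 Variants of the tRNA-Arg(CCU) gene, chemically synthesised with a 3% per-site mutation rate at 69 sites, were placed at the native genomic locus in Saccharomyces cerevisiae. The pooled strains were competed in YPD at 37°C for 24 hours in six parallel replicates. Gene amplicons from the start population and from each end population were read by 100-nucleotide paired-end sequencing. Darwinian fitness relative to wild type came from changes in genotype frequencies; genotypes needed ≥ 100 starting reads, and estimates < 0.5 were set to 0.5.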
Take GUUCCGUUGGCGUAACGGUAACGCGUCUCCCUCCUAAGGAGAAGACUGCGGGUCCGAGUCCCAUACGGAACG [U16C U54C G63A]: the yeast fitness was determined as 0.501.

Take GUUCCGUUGGCGUAACGGUAACGCGUCUCCCUCCUAAGGAGAAAACUGCGGGUCCCAGUCCCGUACGGAACG [U16C G44A U54C G56C]: the yeast fitness is 0.558.

As to GUUCCGUUGGCGUAACGGUAACGCGUCUCCCUCCUAAGGAGAAGACUGCGGGUUCGAAUCCCGUACGGAACG [U16C G58A], the yeast fitness was 0.87.

With GUUCCGUUGGCGUAAGGGUAACGCGUCUCCCUCCUAAGGAGAAGACUGCGGGUUCGGGUCCCGUAUGGUACG [U16G A57G C66U A69U], the yeast fitness is no more than 0.5.

On to GUUCCGUUGGCGUAAGGGUAACGCGUCUCCCUCCUAAGGAGAAGACUGCGGGUUCGAGUCCCGUGCGGAACG [U16G A65G], for which the yeast fitness stood at 0.904.

Take GUUCCGUUGGCGUAAGGGUAACGCGUCUCCCUCCUAAGGAGAAGACUGCGGGUUCGAGUCCCGUCCGGAACG [U16G A65C]: the yeast fitness was 0.932.

Regarding GUUCCGUUGGCGUAACGGCAACGCGUCUCCCUCCUAAGGAGAAGACUGCGGGUUCGAGUCCCGUGCGGAACG [U16C U19C A65G], the yeast fitness is 1.05.

Take GUUCCGUUGGCGUAAGGGUAACGCGUCUCCCUCCUAUGGAGAAGACAGCGGUUUCGAGUCCCGUACGGAACG [U16G A37U U47A G52U]: the yeast fitness was no more than 0.5.

GUUCCGUUGGCGUAACGGAAACGCGUCUCCCUCCUAAGGAGAAGACUGCGGGUUCGAGUCCCGUACGGAACG [U16C U19A]: the yeast fitness is 1.16.

GUUCCGUUGGCGUAAGGGUAACGCGUCUCCCUCCUAAGGAGAAGACUGCGGGUUCGGGUCCCGUACGGAACG [U16G A57G]: the yeast fitness was 0.805.

As to GUUCCGUUGGCGUAAGGGUAACGCGUCUCCCUCCUAGGGAGAAGACUGCGGGUUCGAGUCCCGUACGGAACG [U16G A37G], the yeast fitness stood at 0.673.

Turning to GUUCCGUUGGCGUAAGGGUAACGCGUCUCCCUCCUAUGGAGAAGACUGCGGGUUCGAGUCCCGUACGGAACG [U16G A37U], the yeast fitness came to 0.618.

In the case of GUUCCGUUGGCGUAACGGUAACGCGUCUCCCUCCUAAGGAGAAGACUGCGGGUUCAAGUCCCGUACGGUACG [U16C G56A A69U], the yeast fitness is 0.799.

GUUCCGUUGGCGUAAGGGUAACGCGUCUCCCUCCUAAGGCGAAGACUGCGGGUUCGAGUCCCGUACGGAACG [U16G A40C]: the yeast fitness came to 0.761.

Consider GUUCCGUUGGCGUAAGGGUACCGCGUCUCCCUCAUAAGGAGAAGACUGCGGGUUCGAGUCCCGUACGGAACG [U16G A21C C34A], for which the yeast fitness was no more than 0.5.

Turning to GUUCCGUUGGCGUAACGGCAACGCGUCUCCCUCCCAAGGAGAAGACUGCGGGUUCGAGUCCCGUACGGAACG [U16C U19C U35C], the yeast fitness was no more than 0.5.

Regarding GUUCCGUUGGCGUAACCGUAACGUGUCUCCCUCCUAAGGAGAAGACUGCGGGUUCGAGUCCCGUACGGAACG [U16C G17C C24U], the yeast fitness is 0.559.

With GUUCCGUUGGCGUAACGGAAACGCGACUCCCUCCUAAGGAGAAGACUGCGGGUUCGAGUCCCGUACGGAACG [U16C U19A U26A], the yeast fitness stood at 0.648.

With GUUCCGUUGGCGUAACCGUAACGCGUGUCCCUCCUAAGGAGAAGACUGCGGGUUCGAGUCCCGUUCGGAACG [U16C G17C C27G A65U], the yeast fitness was no more than 0.5.

Turning to GUUCCGUUGGCGUAACGGUAACGCGUCUCCCUCCUAAGGAGAAGACUACGGGUUCGAGUCCCGUACGGAACG [U16C G48A], the yeast fitness was determined as 0.996.

For the variant GUUCCGUUGGCGUAACGGUAACGCCCCUCCCUCUUAAGGAGAAGACUGCGGGUUCGAGUCCCGGACGGAACG [U16C G25C U26C C34U U64G], the yeast fitness was 0.528.

In the case of GUUCCGUUGGCGUAAGGGUAACGCGUCUCCCUCCUAAGGAGAUGACUGCCGGUUCGAGUCCCGUACAGAACG [U16G A43U G50C G67A], the yeast fitness is no more than 0.5.

With GUUCCGUUGGCGUAACGGUAACGCGUCUCCCUCCCAAGGAGAACACUGCGGGUUCGAGUCCCGUACGGAACG [U16C U35C G44C], the yeast fitness is no more than 0.5.

On to GUUCCGUUGGCGUAACGGUAACGCGUCUCCCUCCUAAGGAGAAGACUCUGGGUUCGAGUCCCGUCCGGACCG [U16C G48C C49U A65C A70C], for which the yeast fitness was no more than 0.5.

GUUCCGUUGGCGUAACGGUAACGCGUCUCCCUCCAAAGGAGAAGACUGCGGGUUCGAGUCACGUACGGAUCG [U16C U35A C61A A70U]: the yeast fitness was determined as 0.532.

As for GUUCCGUUGGCGUAACGAUAACGGGUCUCCCUCCUAAGGAGAAGACUGCGGGUUCGCGUCCCGUACGGAACG [U16C G18A C24G A57C], the yeast fitness is no more than 0.5.

As to GUUCCGUUGGCGUAAGGGUCACGCGUCUCCCUCCUAAGGAGAAGACUGCGGGUUCGAGUUCCGUACGGAACG [U16G A20C C60U], the yeast fitness is no more than 0.5.

Regarding GUUCCGUUGGCGUAACGGUAACGCGUCUCCCUCCUAAGGAGAAGACUGCGGGUUCAAGUCCCGUACGGAACG [U16C G56A], the yeast fitness is 1.01.

As for GUUCCGUUGGCGUAACGGUAACGCGUCUCCCUCCUAAGGACAAGACUGCGGGUUCGAGUCCCGUACGGAACG [U16C G41C], the yeast fitness was 0.867.

Turning to GUUCCGUUGGCGUAACGGUAACGCGUCUCCCGCCUAAGGAGAAGACUGGGGGUUAGAGUCCCGUACGGAACG [U16C U32G C49G C55A], the yeast fitness is no more than 0.5.

With GUUCCGUUGGCGUAACGGUAACGCGUCUCCCUCCCAAGGAGAAGACCGCGGGUUCGAGUCCCGUACGGAACG [U16C U35C U47C], the yeast fitness was no more than 0.5.

As for GUUCCGUUGGCGUAACGGUAACGCGUCACCCUCCUAAGGAGAAGACUGCGGGUUCGAGUCCCGUACGGAACG [U16C U28A], the yeast fitness was 0.827.

Consider GUUCCGUUGGCGUAACGGUAACCCGUCUCCCUCCUAAGGAGAAGACUGCGCGUUCGAGUCCCGUACGGAACG [U16C G23C G51C], for which the yeast fitness was no more than 0.5.

Turning to GUUCCGUUGGCGUAAGGGUAACGCGUCUCCCUCCUAAGGAGAAGGCUGCGGGUUCGAGUCCCGUAUGGAACG [U16G A45G C66U], the yeast fitness was 0.771.

On to GUUCCGUUGGCGUAACGGUAACCCGUCUGCCUCCUAAGGAGAUGACUGCAGGUUCGAGUCCCGUCCGGAACG [U16C G23C C29G A43U G50A A65C], for which the yeast fitness was no more than 0.5.

Consider GUUCCGUUGGCGUAACGGUAACGCGUCUCCCUCCUAAGGAGAAGACUGCGGGUUCGAGUCCCGUACGCUACG [U16C G68C A69U], for which the yeast fitness was no more than 0.5.

Turning to GUUCCGUUGGCGUAACGGUAACGCGUCUCCCUCCUAAGGAGAAGACCGCGGGUUCGAGUCCCGGACGGAACG [U16C U47C U64G], the yeast fitness is no more than 0.5.

For GUUCCGUUGGCGUAAGGGUAACGCGUCUCCCUCCUAAGGAGGAGACUGCGGGUUCGAGUCCCGUACGGAACG [U16G A42G], the yeast fitness was 0.78.
